KCNK3 block: human KCNK3 channel inhibitors, primary screen, CHO cells, FluxOR thallium flux, B-score; Potassium channel subfamily K member 3 (Homo sapiens), O14649; FluxOR fluorescence; stronger effect = lower value; B-score at 10 µM; 340,000 compounds, 0.84% hits; AID 602410, 2012;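 active = B-score under library mean minus 4 SD, starting fluorescence ratio at most library mean plus 5 SD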;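 note: more negative B-score means stronger inhibition of thallium flux through KCNK3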
KCNK9 block: KCNK9 potassium channel inhibitors, primary screen, HEK293 cells, thallium flux. B-score at 10 µM. Potassium channel subfamily K member 9 (Homo sapiens), Q9NPC2. FluxOR thallium flux fluorescence; stronger effect = lower value. 310,000 compounds, 1.2% hits;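 active = ratio B-score over 3 SD below the library mean, with starting fluorescence within 5 SD of its mean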;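 note: negative B-score means less thallium flux so channel inhibition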
KCNQ1 act: potentiators or activators of KCNQ1 channel, primary screen, cell-based, thallium flux, high-throughput. Potassium voltage-gated channel subfamily KQT member 1 (Homo sapiens), P51787. CHO-K1 KCNQ1, thallium flux FluxOR fluorescence; stronger effect = higher value. B-score at 10 µM. 310,000 compounds, 0.35% hits;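 active = fluorescence ratio B-score, a plate-corrected score, at least three library SD, with initial intensity B-score within 5 SD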
Target sequence (P51787 whole entry, looked up): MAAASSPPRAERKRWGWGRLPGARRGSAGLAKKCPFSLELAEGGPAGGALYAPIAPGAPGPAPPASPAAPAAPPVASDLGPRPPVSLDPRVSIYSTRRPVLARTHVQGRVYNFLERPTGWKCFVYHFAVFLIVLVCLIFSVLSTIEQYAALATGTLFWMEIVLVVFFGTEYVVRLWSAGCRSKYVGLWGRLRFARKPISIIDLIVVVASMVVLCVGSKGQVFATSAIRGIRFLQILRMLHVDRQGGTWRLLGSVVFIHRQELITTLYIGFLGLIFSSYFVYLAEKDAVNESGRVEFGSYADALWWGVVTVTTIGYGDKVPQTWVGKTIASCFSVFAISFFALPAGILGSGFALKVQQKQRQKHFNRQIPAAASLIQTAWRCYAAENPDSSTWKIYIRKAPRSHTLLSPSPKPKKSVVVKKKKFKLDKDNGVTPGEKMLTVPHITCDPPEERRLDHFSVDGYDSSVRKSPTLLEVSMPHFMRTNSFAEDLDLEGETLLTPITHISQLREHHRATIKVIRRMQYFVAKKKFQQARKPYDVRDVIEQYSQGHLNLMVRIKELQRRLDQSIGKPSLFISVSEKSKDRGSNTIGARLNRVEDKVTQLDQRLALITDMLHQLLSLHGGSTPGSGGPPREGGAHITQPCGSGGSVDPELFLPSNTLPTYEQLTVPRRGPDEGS
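Assay system: stable KCNQ1 CHO-K1 line; medium: assay buffer, equal DMSO in all wells; timing: 90 min dye loading and 20 min compound exposure, both at room temperature; technique: kinetic FluxOR thallium fluorescence, 10-s 1-Hz baseline, 110-s post-stimulus read; read-out basis: B score of baseline-normalized fluorescence ratio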
KCC2 mod: KCC2 cotransporter modulators, thallium flux, primary screen, cell-based, HEK293 KCC2, FluoZin-2 fluorescence, MLSMR. Solute carrier family 12 member 5 (Homo sapiens), Q9H2X9. KCC2 cells, thallium flux FluoZin-2 fluorescence. B-score of Tl+ flux slope (higher = more flux/activation; lower = inhibition) at 10 µM. 190,000 compounds, 2.2% hits;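 active = thallium flux slope and its plate-corrected score both differing from the plate sample mean at a set confidence after two filtering rounds, in either direction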;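 note: slope of fluorescence scaled to starting intensity during 10 to 20 s after thallium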
hERG rescue: hERG rescue from dofetilide block, primary screen, cell-based, CHO-hERG, FluxOR thallium flux, dofetilide IC70. activation (rescue from dofetilide block), less the hit threshold, % at 10 µM. AID 1511, 2009. dofetilide IC70 present. Voltage-gated inwardly rectifying potassium channel KCNH2 (Homo sapiens), Q12809. 310,000 compounds, 0.51% hits;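 active = activation above the mean of controls blocked by dofetilide plus 5 SD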;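 note: thallium influx through hERG after potassium depolarization seen as dye fluorescence rise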
KCNQ1 block: inhibitors of human KCNQ1 channel, primary screen, cell-based, thallium flux, high-throughput. Potassium voltage-gated channel subfamily KQT member 1 (Homo sapiens), P51787. CHO-K1 KCNQ1, FluxOR thallium flux fluorescence; stronger effect = higher value. B-score at 10 µM. 310,000 compounds, 1.3% hits. AID 2642, 2010;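 active = compounds whose thallium flux B-score, printed positive for inhibition, exceeds three library SD while starting fluorescence stays within three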;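 note: channel opened by potassium depolarization with thallium stimulus after 20 min compound exposure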
Of the large screens only hits and unclear results are named; the others gave an inactive call; ! = not confirmed by another sample. Most compounds without a hit are left out; they make up all but 4.1% or so of the library.

COc1ccc(C(=O)NNC(=S)NC(=O)c2ccco2)cc1	KCC2 mod 10
Cc1ccccc1C(=O)NC(=S)NCCc1ccccc1	KCC2 mod 8.3
COc1ccc(NC(=O)NCCN2CCc3ccccc3C2)cc1	none
CCN(C(=O)COC(=O)CCc1ccc(OC)cc1)c1c(N)n(Cc2ccccc2)c(=O)[nH]c1=O	none (no result: KCNK9 block, KCNQ1 act, KCC2 mod, hERG rescue, KCNQ1 block)
Cc1cccc(CSc2cccc3cccnc23)c1	KCC2 mod 19
CCOc1ccc(S(=O)(=O)/N=C(/Nc2ccc(C)c(S(=O)(=O)N3CCOCC3)c2)c2ccccc2)cc1	none (no result: KCNK9 block, KCNQ1 act, KCC2 mod, hERG rescue, KCNQ1 block)
COc1cc(NC(=O)Cn2cnc(S(=O)(=O)N3CCC(C)CC3)c2)cc(OC)c1OC	KCNK3 block -9.02 (no result: KCC2 mod)
COc1cc(C(Nc2ccccn2)c2ccc3ccc(C)nc3c2O)cc(OC)c1O (centres undefined)	none
O=C(Nc1nnc(Cc2ccccc2)s1)c1cccnc1	hERG rescue 6.3
CCC(=O)OCCNc1cc(Sc2nccn2C)c2nonc2c1[N+](=O)[O-]	KCNQ1 block 7
C=CCC[C@@H](Cc1ccc(F)cc1)C(=O)OC[C@@H](NC(=O)[C@@H](CC=C)CC(=O)N[C@H](CO)Cc1ccccc1)C(C)(C)C	none (no result: KCNK9 block, KCNQ1 act, KCC2 mod, hERG rescue, KCNQ1 block)
COc1ccc(-c2noc(CSc3nnc(CCc4ccccc4)n3-c3ccccc3)n2)cc1OC	KCNK3 block -9.7
CC(C)OC(=O)/C(=C/c1ccc2c(c1)c1ccccc1n2C)NC(=O)c1ccccc1	KCNK9 block -7.6
Cc1c(NC(=O)c2ccc3c(c2)OCO3)cccc1-c1nc2ccccc2o1	hERG rescue 6.0 (no result: KCC2 mod)
COc1ccc(-n2cc(C(=O)c3cc(Cl)ccc3O)cc(C#N)c2=O)cc1	KCNQ1 block 6
Cc1cccc(-n2ccnc2SCC(=O)Nc2cccc(S(=O)(=O)NC3=NCCC3)c2)c1C	none (no result: KCNK9 block, KCNQ1 act, KCC2 mod, hERG rescue, KCNQ1 block)
Cc1[nH]c2ccc(C(=O)OC(C)C(=O)NC3(C#N)CCCCC3)cc2c1C (centres undefined)	none (no result: KCC2 mod)
O=C1NC(=O)/C(=C/c2ccccc2Oc2ccc(Cl)cc2)S1	KCNQ1 block 11 (no result: KCC2 mod)
Cc1ccc(F)cc1CNC(=O)c1cc(COc2ccc3ncccc3c2)on1	none
Cc1c(NC(=O)c2noc3c2CCc2ccccc2-3)c(=O)n(-c2ccccc2)n1C	KCC2 mod -3.3
CCC/C(=N/NC(=O)c1csc(C)c1C)c1ccc(Cl)s1	KCC2 mod 3.7
O=C(NNc1c2ccccc2nc2ccccc12)c1ccccc1Cl	KCNQ1 act 9 (no result: KCC2 mod)
O=C1C(Cl)=C(Nc2ccc3cn[nH]c3c2)C(=O)c2ccccc21	KCNQ1 block 9 (no result: KCC2 mod)
O=C1C(=O)N(CCN2CCOCC2)C(c2cccnc2)/C1=C(/O)c1ccc(Cl)cc1 (centres undefined)	hERG rescue 5.5
CC(=O)Nc1nnc(S(=O)(=O)N2CCN(c3ccc([N+](=O)[O-])cc3Cl)CC2)s1	none (no result: KCC2 mod)
CSc1nc(N)nc2c1ncn2CC(=O)N[C@H](CO)Cc1c[nH]c2ccccc12	none (no result: KCNK9 block, KCNQ1 act, KCC2 mod, hERG rescue, KCNQ1 block)
C=C1C(=O)O[C@H]2C1CC[C@@](C)(O)C13C=CC(C)(C21)C1(C3)C(=O)O[C@@H]2C3C(C)=CCC3[C@](C)(O)C[C@H](OC(C)=O)C21 (some centres undefined)	hERG rescue 5.9
Cc1ccc2nsnc2c1NC(=S)NC(=O)c1ccco1	KCC2 mod 9.3
COc1cc([N+](=O)[O-])ccc1NC(=O)Nc1ccc2c(c1)OCCO2	hERG rescue 4.6
COc1ccc(NC(=O)Nc2cc(C)ccc2F)cc1	hERG rescue 5.1
CCOC(=O)N1CCC(n2c(SCC(=O)OCc3ccccc3)nc3ccsc3c2=O)CC1	KCNK3 block -9.3
O=C(N/C(=C/c1ccc(F)cc1)C(=O)N1CCOCC1)c1ccccc1	none (no result: KCC2 mod)
O=C(CSc1ncnc2c1cnn2-c1ccccc1)Nc1ccc2c(c1)OCO2	none (no result: KCC2 mod)
CCC(C)(C)n1nnnc1C(C(C)C)N(Cc1cccnc1)Cc1ccco1 (centres undefined)	none
CC(=O)Nc1ccc(Oc2nc(C(F)(F)F)nc3ccccc23)cc1	none (no result: KCC2 mod)
CSc1nc(Cl)c(Cc2ccc(OC(C)C)cc2)c(N2CCOCC2)n1	KCNK9 block -7.5, KCNQ1 block 7 (no result: KCC2 mod)
O=C(CCNc1ccccc1)c1cccc([N+](=O)[O-])c1	none
Cc1csc(SC(C)C(=O)Nc2ccccc2C)n1 (centres undefined)	none (no result: KCNK9 block, KCNQ1 act, KCC2 mod, hERG rescue, KCNQ1 block)
COc1ccc([C@H]2CC(=O)C=C(c3ccc(F)cc3OCc3ccccc3)C2)cc1OC	none (no result: KCNK9 block, KCNQ1 act, KCC2 mod, hERG rescue, KCNQ1 block)
O=C(Cc1ccc(Cl)cc1)NCC(=O)N1CCCCCC1	none (no result: KCC2 mod)
CCCCn1nc(C(=O)Nc2ccc3c(c2)OCO3)c2ccccc2c1=O	KCNK3 block -10 (no result: KCNK9 block, KCNQ1 act, KCC2 mod, hERG rescue, KCNQ1 block)
CCCCN(C(=O)CCSc1ccc(F)cc1)c1c(N)n(Cc2ccccc2)c(=O)[nH]c1=O	none (no result: KCC2 mod)
Oc1c(C(c2ccccn2)N2CCC(Cc3ccccc3)CC2)cc(Cl)c2cccnc12 (centres undefined)	KCNQ1 block 13 (no result: KCNK3 block)
CCc1ccc(OCC(=O)NC(=S)Nc2ccc(C(C)=O)cc2)c(Br)c1	hERG rescue 4.9
C/C=C(\C)CN1CCN(c2cc(C)ccc2C)CC1	none (no result: KCC2 mod)
CN1C(=O)S/C(=C/c2ccccc2OCc2ccc(C(=O)O)cc2)C1=O	KCC2 mod -4.3
CCCN1CCC(=O)N(CCSc2ccc(C)cc2)CC1	none
Cc1nc(CCNC(=O)c2cccs2)cs1	none
CCC(OC(=O)c1cccs1)C(=O)NCc1ccco1 (centres undefined)	hERG rescue 51
COc1ccc(Cl)cc1CN1CCN(c2nc(C)cc(C)c2C#N)CC1	KCNK3 block -9.6 (no result: KCC2 mod)
O=C(CSc1ncnc2c1cnn2-c1ccc(Cl)cc1)NCc1ccc2c(c1)OCO2	KCC2 mod 21, hERG rescue 4.7
O=C(CN(CC1CCCO1)C(=O)CNS(=O)(=O)c1ccccc1)NCc1ccco1 (centres undefined)	hERG rescue 7.2
CCN(C(=O)COc1ccc(N(C)S(=O)(=O)c2ccc(NC(C)=O)cc2)cc1)C1CCCCC1	KCNK3 block -8.7 (no result: KCNK9 block, KCNQ1 act, KCC2 mod, hERG rescue, KCNQ1 block)
